ChEMBL document CHEMBL5705905, “Pharmacological targeting of kinases MST1 and MST2 augments tissue repair and regeneration” (Sci Transl Med, 2016)
Calls of active or inactive are those of the source. The rule behind the calls is not given here.

Key:
[1] = target: Inhibitor of nuclear factor kappa-B kinase subunit alpha (Homo sapiens) (UniProt O15111); assay: Inhibition of IKK-alpha (unknown origin) assessed as remaining activity at 1 uM by Kinome scan method relative to control
[2] = target: Phosphatidylinositol 4-kinase beta (Homo sapiens) (UniProt Q9UBF8); assay: Inhibition of PIK4CB (unknown origin) assessed as remaining activity at 1 uM by Kinome scan method relative to control
Phosphatidylinositol 4-kinase beta (Homo sapiens), sequence (Q9UBF8 2-816 limits assumed): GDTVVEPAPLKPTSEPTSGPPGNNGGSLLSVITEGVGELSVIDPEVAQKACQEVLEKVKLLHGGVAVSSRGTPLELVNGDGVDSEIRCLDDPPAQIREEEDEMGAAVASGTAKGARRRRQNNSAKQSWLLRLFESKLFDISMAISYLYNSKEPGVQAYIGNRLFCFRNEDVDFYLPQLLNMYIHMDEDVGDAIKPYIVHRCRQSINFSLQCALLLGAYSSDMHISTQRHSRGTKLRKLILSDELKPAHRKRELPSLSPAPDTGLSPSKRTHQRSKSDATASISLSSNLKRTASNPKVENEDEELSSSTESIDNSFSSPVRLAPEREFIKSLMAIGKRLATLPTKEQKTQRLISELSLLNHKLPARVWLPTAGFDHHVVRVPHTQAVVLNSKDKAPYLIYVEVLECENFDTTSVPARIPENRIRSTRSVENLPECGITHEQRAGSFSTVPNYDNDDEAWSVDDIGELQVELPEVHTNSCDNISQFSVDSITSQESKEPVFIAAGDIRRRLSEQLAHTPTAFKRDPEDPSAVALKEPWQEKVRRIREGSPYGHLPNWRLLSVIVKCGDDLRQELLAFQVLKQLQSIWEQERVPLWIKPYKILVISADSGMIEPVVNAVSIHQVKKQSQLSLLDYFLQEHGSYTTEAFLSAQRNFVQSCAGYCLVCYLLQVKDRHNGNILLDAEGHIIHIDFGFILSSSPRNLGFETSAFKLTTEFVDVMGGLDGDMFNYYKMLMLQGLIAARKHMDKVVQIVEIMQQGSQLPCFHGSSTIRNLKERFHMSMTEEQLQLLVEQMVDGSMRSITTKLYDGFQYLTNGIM

[3] = target: Interleukin-1 receptor-associated kinase 3 (Homo sapiens) (UniProt Q9Y616); assay: Inhibition of IRAK3 (unknown origin) assessed as remaining activity at 1 uM by Kinome scan method relative to control
Interleukin-1 receptor-associated kinase 3 (Homo sapiens), sequence (Q9Y616 whole entry): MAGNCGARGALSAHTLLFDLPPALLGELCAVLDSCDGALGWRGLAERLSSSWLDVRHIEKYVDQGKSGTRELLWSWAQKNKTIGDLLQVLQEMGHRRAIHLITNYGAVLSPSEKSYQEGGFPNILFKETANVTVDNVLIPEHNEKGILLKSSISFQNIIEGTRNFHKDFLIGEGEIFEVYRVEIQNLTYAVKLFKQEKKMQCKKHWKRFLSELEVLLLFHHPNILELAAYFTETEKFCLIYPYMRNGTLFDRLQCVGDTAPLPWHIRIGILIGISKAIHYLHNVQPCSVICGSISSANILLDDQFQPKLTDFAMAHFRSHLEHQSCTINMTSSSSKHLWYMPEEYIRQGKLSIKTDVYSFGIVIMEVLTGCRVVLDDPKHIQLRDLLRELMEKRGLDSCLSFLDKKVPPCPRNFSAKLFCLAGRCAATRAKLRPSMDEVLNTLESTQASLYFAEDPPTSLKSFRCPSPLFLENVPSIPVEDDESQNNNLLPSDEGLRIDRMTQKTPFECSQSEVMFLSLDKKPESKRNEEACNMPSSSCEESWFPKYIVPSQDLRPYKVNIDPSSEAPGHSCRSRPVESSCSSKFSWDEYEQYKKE

[4] = target: Serine/threonine-protein kinase 17B (Homo sapiens) (UniProt O94768); assay: Inhibition of DRAK2 (unknown origin) assessed as remaining activity at 1 uM by Kinome scan method relative to control
Serine/threonine-protein kinase 17B (Homo sapiens), sequence (O94768 whole entry): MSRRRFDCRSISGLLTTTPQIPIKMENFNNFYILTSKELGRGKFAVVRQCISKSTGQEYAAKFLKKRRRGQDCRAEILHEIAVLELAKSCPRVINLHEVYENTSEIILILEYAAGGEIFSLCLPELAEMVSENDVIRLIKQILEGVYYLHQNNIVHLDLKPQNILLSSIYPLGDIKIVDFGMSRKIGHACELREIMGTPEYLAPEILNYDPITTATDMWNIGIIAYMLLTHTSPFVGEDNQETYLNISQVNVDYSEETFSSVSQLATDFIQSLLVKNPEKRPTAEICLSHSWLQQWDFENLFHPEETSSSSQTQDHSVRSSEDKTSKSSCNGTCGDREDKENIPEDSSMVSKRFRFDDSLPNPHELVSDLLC

[5] = MRT (0 to infinity) in male Sprague-Dawley rat at 5 mg/kg, iv measured for 24 hrs by LC-MS/MS analysis; type: ADME, organism-based; details: in vivo
Mus musculus [6] = assay: Protection against CCl4-induced mouse assessed as low dead cells at 1 mg/kg, ip administration daily for 10 days by TUNEL staining; type: functional, organism-based; details: Liver, time 10.0 day
[7] = target: Cyclin-dependent kinase 7 (Homo sapiens) (UniProt P50613); assay: Inhibition of CDK7 (unknown origin) assessed as remaining activity at 1 uM by Kinome scan method relative to control
Cyclin-dependent kinase 7 (Homo sapiens), sequence (P50613 whole entry): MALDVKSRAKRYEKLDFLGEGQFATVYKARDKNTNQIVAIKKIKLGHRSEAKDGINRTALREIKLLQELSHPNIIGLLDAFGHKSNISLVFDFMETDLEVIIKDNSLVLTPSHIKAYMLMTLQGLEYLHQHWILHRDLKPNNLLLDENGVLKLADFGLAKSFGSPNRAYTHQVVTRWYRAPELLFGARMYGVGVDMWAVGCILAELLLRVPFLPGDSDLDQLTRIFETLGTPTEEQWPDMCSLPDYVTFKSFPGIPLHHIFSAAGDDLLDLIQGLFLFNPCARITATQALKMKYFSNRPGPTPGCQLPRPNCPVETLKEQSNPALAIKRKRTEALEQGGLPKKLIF
In short: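 Active-site-dependent competition-binding profiling (KINOMEscan) at 1 μM against a 468-kinase panel; compound supplied from a 10 mM DMSO stock. Read-out is ctrl% = (test signal − positive control signal)/(negative control signal − positive control signal) × 100. DMSO is the negative control (100%) and a control compound the positive control (0%). Lower ctrl% means tighter binding.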

[8] = target: Serine/threonine-protein kinase haspin (Homo sapiens) (UniProt Q8TF76); assay: Inhibition of HASPIN (unknown origin) assessed as remaining activity at 1 uM by Kinome scan method relative to control
Serine/threonine-protein kinase haspin (Homo sapiens), sequence (Q8TF76 whole entry): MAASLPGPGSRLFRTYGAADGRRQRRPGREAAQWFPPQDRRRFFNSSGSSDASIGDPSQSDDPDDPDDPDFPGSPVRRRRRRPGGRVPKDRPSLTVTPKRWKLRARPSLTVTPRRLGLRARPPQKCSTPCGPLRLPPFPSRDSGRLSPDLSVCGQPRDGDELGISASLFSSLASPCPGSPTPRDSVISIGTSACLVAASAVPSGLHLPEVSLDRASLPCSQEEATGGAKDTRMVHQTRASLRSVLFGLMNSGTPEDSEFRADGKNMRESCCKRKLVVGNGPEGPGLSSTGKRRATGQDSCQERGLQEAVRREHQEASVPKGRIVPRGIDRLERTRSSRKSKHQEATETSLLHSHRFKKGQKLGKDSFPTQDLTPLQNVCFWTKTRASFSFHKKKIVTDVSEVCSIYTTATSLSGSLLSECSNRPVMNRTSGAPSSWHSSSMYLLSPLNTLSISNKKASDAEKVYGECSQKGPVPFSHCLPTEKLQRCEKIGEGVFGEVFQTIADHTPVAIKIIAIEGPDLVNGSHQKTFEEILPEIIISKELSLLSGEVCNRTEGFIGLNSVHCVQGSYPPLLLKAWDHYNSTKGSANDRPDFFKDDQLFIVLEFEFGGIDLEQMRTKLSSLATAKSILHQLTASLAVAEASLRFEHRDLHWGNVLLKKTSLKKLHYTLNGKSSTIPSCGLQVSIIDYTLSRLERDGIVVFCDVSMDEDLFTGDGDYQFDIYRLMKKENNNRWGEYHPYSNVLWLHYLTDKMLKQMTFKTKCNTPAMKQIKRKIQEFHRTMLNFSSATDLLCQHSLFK

[9] = target: T1, Serine/threonine-protein kinase 4 (Homo sapiens, UniProt Q13043); assay: Inhibition of MST1 (unknown origin) in presence of ATP by enzymatic assay
T1 sequence (Q13043 whole entry): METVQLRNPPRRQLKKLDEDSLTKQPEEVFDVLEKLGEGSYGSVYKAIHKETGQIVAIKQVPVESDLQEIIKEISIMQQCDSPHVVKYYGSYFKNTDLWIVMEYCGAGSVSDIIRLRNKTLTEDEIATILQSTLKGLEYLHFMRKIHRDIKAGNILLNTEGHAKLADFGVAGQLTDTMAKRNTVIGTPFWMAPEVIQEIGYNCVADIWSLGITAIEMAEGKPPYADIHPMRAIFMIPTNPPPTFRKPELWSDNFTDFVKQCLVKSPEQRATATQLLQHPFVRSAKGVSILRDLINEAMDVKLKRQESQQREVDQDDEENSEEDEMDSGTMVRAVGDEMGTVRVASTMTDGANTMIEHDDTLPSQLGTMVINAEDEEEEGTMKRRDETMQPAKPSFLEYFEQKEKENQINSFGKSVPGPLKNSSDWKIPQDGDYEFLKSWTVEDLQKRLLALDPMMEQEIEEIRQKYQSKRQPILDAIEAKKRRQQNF

[10] = target: Serine/threonine-protein kinase NLK (Homo sapiens) (UniProt Q9UBE8); assay: Inhibition of NLK (unknown origin) assessed as remaining activity at 1 uM by Kinome scan method relative to control
[11] = system: Tyrosine-protein kinase ABL1 (Homo sapiens), P00519 [T315I]; assay: Inhibition of phosphorylated ABL1 T315I mutant (unknown origin) assessed as remaining activity at 1 uM by Kinome scan method relative to control
[12] = system: Tyrosine-protein kinase ABL1 (Homo sapiens), P00519 [Q252H]; assay: Inhibition of phosphorylated ABL1 Q252H mutant (unknown origin) assessed as remaining activity at 1 uM by Kinome scan method relative to control
[13] = system: Tyrosine-protein kinase ABL1 (Homo sapiens), P00519 [E255K]; assay: Inhibition of phosphorylated ABL1 E255K mutant (unknown origin) assessed as remaining activity at 1 uM by Kinome scan method relative to control
[14] = target: Cyclin-dependent kinase 16 (Homo sapiens) (UniProt Q00536); assay: Inhibition of PCTK1 (unknown origin) assessed as remaining activity at 1 uM by Kinome scan method relative to control
Cyclin-dependent kinase 16 (Homo sapiens), sequence (Q00536 whole entry): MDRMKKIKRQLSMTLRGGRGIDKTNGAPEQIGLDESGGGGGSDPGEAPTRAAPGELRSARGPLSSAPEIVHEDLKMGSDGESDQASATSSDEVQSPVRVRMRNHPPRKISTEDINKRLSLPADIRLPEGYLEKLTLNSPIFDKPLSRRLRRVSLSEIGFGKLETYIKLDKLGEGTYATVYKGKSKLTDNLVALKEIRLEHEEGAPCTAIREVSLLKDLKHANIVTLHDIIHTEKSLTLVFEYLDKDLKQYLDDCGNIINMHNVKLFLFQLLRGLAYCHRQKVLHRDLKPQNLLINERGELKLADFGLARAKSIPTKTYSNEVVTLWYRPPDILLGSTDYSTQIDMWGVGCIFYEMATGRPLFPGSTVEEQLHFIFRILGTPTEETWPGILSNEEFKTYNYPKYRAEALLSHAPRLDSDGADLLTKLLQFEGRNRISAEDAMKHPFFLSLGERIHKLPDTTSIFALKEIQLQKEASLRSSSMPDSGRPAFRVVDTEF

[15] = target: Serine/threonine-protein kinase 3 (Homo sapiens, UniProt Q13188, Y101F)
Serine/threonine-protein kinase 3, sequence (Q13188 whole entry Y101F): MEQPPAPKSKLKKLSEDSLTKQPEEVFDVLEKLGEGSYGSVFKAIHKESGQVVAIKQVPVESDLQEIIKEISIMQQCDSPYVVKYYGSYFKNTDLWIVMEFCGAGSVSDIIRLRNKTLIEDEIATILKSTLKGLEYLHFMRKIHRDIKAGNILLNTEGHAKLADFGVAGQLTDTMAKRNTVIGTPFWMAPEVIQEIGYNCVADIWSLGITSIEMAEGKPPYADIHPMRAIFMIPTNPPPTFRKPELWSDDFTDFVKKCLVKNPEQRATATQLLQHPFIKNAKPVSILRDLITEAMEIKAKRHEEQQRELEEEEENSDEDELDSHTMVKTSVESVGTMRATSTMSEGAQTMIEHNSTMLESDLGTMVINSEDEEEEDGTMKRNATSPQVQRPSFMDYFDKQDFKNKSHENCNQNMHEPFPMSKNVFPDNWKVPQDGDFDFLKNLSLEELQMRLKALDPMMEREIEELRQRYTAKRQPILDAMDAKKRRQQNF

[16] = Tmax in male Sprague-Dawley rat at 10 mg/kg, po measured for 24 hrs by LC-MS/MS analysis; type: ADME, organism-based; details: in vivo
Mus musculus [17] = assay: Anti-colitis activity against DSS-induced mouse assessed as high Ki67-positive proliferating cells at 1 mg/kg, ip administrated daily for 8 days by IHC staining; type: functional, organism-based; details: Colon, time 8.0 day
In short: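 Wild-type mice received oral DSS for 7 days with vehicle or 1 mg/kg daily. Colon sections were stained by IHC for YAP, BrdU and Ki67, and positive cells were quantified per animal. Means ± SD, n = 10, Student's t test.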

[18] = target: Mitogen-activated protein kinase 13 (Homo sapiens) (UniProt O15264); assay: Inhibition of P38delta (unknown origin) assessed as remaining activity at 1 uM by Kinome scan method relative to control
[19] = target: Serine/threonine-protein kinase Nek3 (Homo sapiens) (UniProt P51956); assay: Inhibition of NEK3 (unknown origin) assessed as remaining activity at 1 uM by Kinome scan method relative to control
[20] = system: Hepatocyte growth factor receptor (Homo sapiens), P08581 [Y1235D]; assay: Inhibition of MET Y1235D mutant (unknown origin) assessed as remaining activity at 1 uM by Kinome scan method relative to control
[21] = target: Serine/threonine-protein kinase 25 (Homo sapiens) (UniProt O00506); assay: Inhibition of YSK1 (unknown origin) assessed as remaining activity at 1 uM by Kinome scan method relative to control
Serine/threonine-protein kinase 25 (Homo sapiens), sequence (O00506 whole entry, looked up): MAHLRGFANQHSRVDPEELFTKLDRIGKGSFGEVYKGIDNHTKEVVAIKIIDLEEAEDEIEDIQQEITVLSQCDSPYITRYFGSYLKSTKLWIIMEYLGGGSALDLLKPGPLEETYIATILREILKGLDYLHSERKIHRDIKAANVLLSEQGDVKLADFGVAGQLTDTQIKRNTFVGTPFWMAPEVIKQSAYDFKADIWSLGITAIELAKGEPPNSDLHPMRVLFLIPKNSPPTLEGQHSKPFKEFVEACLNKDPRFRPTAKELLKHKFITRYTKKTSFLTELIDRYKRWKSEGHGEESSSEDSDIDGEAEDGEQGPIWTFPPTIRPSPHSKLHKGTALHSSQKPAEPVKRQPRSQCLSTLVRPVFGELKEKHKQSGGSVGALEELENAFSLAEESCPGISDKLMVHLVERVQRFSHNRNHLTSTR

[22] = target: RAC-alpha serine/threonine-protein kinase (Homo sapiens) (UniProt P31749); assay: Inhibition of AKT1 (unknown origin) assessed as remaining activity at 1 uM by Kinome scan method relative to control
RAC-alpha serine/threonine-protein kinase (Homo sapiens), sequence (P31749 whole entry): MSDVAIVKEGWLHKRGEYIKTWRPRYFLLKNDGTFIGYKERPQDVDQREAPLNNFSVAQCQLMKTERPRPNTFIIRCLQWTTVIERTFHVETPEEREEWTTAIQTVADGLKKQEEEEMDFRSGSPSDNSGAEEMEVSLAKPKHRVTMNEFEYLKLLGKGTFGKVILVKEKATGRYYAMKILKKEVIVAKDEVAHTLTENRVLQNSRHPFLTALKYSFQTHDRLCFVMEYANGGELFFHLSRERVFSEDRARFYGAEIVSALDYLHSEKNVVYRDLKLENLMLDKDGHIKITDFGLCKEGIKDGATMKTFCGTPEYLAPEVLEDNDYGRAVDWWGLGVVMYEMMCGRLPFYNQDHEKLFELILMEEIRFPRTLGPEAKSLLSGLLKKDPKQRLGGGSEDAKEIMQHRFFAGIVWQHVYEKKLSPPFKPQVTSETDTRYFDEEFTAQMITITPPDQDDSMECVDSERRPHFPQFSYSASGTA
In short: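 Active-site-dependent competition-binding (KINOMEscan) panel of 468 kinases, test compound at 1 μM (from a 10 mM DMSO stock). Read-out is ctrl% = (test signal − positive control signal)/(negative control signal − positive control signal) × 100. DMSO is the negative control (100%) and a control compound is the positive control (0%). Lower ctrl% means tighter binding.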

[23] = system: Receptor-type tyrosine-protein kinase FLT3 (Homo sapiens), P36888 [D835V]; assay: Inhibition of FLT3 D835V mutant (unknown origin) assessed as remaining activity at 1 uM by Kinome scan method relative to control
[24] = system: eIF-2-alpha kinase GCN2 (Homo sapiens), Q9P2K8 [S808G]; assay: Inhibition of GCN2 S808G mutant kinase domain 2 (unknown origin) assessed as remaining activity at 1 uM by Kinome scan method relative to control

## CN1C(=O)c2sccc2N(C)c2nc(Nc3ccc(S(N)(=O)=O)cc3)ncc21
[1]
  Activity: 94%
[2]
  Activity: 65%
[3]
  Activity: 100%
[4]
  Activity: 90%
[5]
  MRT inf: 1.36 h
Mus musculus [6]
  Activity: Active
[7]
  Activity: 60%
[8]
  Activity: 96%
[9]
  IC50: 9.8 nM
[10]
  Activity: 85%
[11]
  Activity: 1.6%
[12]
  Activity: 6.8%
[13]
  Activity: 11%
[14]
  Activity: 93%
[15]
  IC50: 361 nM
[16]
  Tmax: 3 h
Mus musculus [17]
  Activity: Active
[18]
  Activity: 94%
[19]
  Activity: 66%
[20]
  Activity: 83%
[21]
  Activity: 94%
[22]
  Activity: 100%
[23]
  Activity: 18%
[24]
  Activity: 100%
